Experimental data from ChEMBL document CHEMBL1687924, “Antiviral activity of seed extract from Citrus bergamia towards human retroviruses” (Bioorg Med Chem, 2011).
Values after ≈ are worked out from the molar mass of the structure shown. Active and inactive are the calls of the source. The calls are words filed in the database; no cut-off is given here.

Legend:
[1] = tested on: Human T-cell leukemia virus type I; experiment: Antiviral activity against Human T-cell leukemia/lymphoma virus type 1 infected in human PBMC assessed as inhibition of tax/rex gene expression at 22.93 ug/ml after 3 weeks post infection by quantitative real time RT-PCR; format: functional; settings: Primate T-lymphotropic virus 1, 504 h
[2] = tested on: Human T-cell leukemia virus type I; experiment: Antiviral activity against Human T-cell leukemia/lymphoma virus type 1 infected in human PBMC assessed as inhibition of tax/rex gene expression after 3 weeks post infection by quantitative real time RT-PCR; format: functional, organism-based; settings: Primate T-lymphotropic virus 1, 504 h
Procedure, shortened: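 PBMC infected with HTLV-1. Compounds were added at infection onset, then at half concentration on days 3, 7 and 10 pi; the vehicle was up to 0.5% methanol. Cells were harvested 3 weeks pi and debris removed on a density gradient. tax/rex mRNA was measured by SYBR RQ-PCR normalized to GUSB (2^-ΔΔCt). RQ-IC50 came from three experiments, each in triplicate.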

[3] = tested on: Human immunodeficiency virus 1; experiment: Antiviral activity against HIV1 infected in human PBMC assessed as inhibition of gag gene expression after 5 days post infection by quantitative real time RT-PCR; format: functional, organism-based; settings: Human immunodeficiency virus 1, 120 h
Procedure, shortened: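 Donor PBMC (HIV-, HBV-, HCV-seronegative) stimulated overnight with PHA 2 µg/ml, then infected 2 h with clarified H9/HIV-1IIIB supernatant (20 ng/ml p24), then cultured with IL2 20 U/ml. Compounds added 4 h pre-infection and re-added daily at half concentration; vehicle ≤0.5% methanol. Harvest day 5; gag mRNA by SYBR RQ-PCR vs GUSB (2^-ΔΔCt); three experiments in triplicate; IC50.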

[4] = Cytotoxicity against human MOLT3 cells after 24 hrs by MTS assay; format: cell-based, MOLT-3
Procedure, shortened: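 MOLT-3 cells (1 × 10^4) were exposed for 1 day in RPMI with 5% FBS to seven concentrations (1 ng/ml–1 mg/ml). MTS formazan formation was read at 490 nm after 1 h with reagent. Mean CC50 comes from three independent experiments.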

[5] = Cytotoxicity against PHA-stimutated human PBMC after 24 hrs by MTS assay; format: cell-based; settings: PHA-stimulated PBMC
[6] = tested on: Human immunodeficiency virus 1; experiment: Antiviral activity against HIV1 infected in human PBMC assessed as inhibition of gag gene expression at 0.23 ug/ml after 5 days post infection by conventional RT-PCR; settings: Human immunodeficiency virus 1, 120 h
[7] = tested on: Human T-cell leukemia virus type I; experiment: Antiviral activity against Human T-cell leukemia/lymphoma virus type 1 infected in human PBMC assessed as inhibition of tax/rex gene expression at 5 ug/ml after 3 weeks post infection by quantitative real time RT-PCR; format: functional, organism-based
Procedure, shortened: (§1)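 Compound was added to PBMC cultures at the onset of HTLV-1 infection and re-added at half concentration on days 3, 7 and 10 pi, with 0.5% methanol as vehicle control. Cells were harvested 3 weeks pi and debris removed on a density gradient. Tax/rex mRNA was quantified by SYBR Green RT-PCR (40 cycles, 95/60 °C) against GUSB using the comparative Ct method.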

[8] = tested on: Human immunodeficiency virus 1; experiment: Antiviral activity against HIV1 infected in human PBMC assessed as inhibition of gag gene expression at 1 ug/ml after 5 days post infection by quantitative real time RT-PCR; format: functional, organism-based
Procedure, shortened: (§2)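 PBMC were stimulated overnight with 2 µg/ml PHA and infected for 2 h with clarified H9/HIV-1IIIB supernatant at 20 ng/ml p24. They were then cultured with IL-2 20 U/ml. Compound was added 4 h before infection and re-added daily at half concentration, with 0.5% methanol as vehicle control. At 5 days pi, gag mRNA was measured by SYBR Green RQ-PCR in triplicate, normalized to GUSB (2^-ΔΔCt).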

[9] = Inhibition of Human T-cell leukemia/lymphoma virus type 1 reverse transcriptase activity infected in human MT2 cells assessed as level of p19 antigen; format: cell-based, Human T-cell leukemia virus type I; settings: Primate T-lymphotropic virus 1, MT2
[10] = tested on: Human T-cell leukemia virus type I; experiment: Ratio of IC50 for nevirapine to compound IC50 for Human T-cell leukemia/lymphoma virus type 1 reverse transcriptase activity
[11] = biological target: Human immunodeficiency virus type 1 reverse transcriptase (Human immunodeficiency virus 1, UniProt Q72547); experiment: Inhibition of HIV1 3B reverse transcriptase activity
Procedure, shortened: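 Commercial purified HIV-1 RT replaced the virion lysate in the same cell-free reverse transcription/20-cycle amplification assay. RTIC50 came from band densitometry over three independent experiments, with no compound pre-activation.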

[12] = Ratio of zidovudine CC50 to compound CC50 for human MOLT3 cells; format: ADME, cell-based, MOLT-3
[13] = Ratio of Lamivudine CC50 to compound CC50 for human MOLT3 cells; format: ADME, cell-based, MOLT-3
[14] = Ratio of nevirapine CC50 to compound CC50 for human MOLT3 cells; format: ADME, cell-based, MOLT-3
[15] = Ratio of CC50 for PHA-stimulated human PBMC to IC50 for HIV1 infected in human PBMC
[16] = tested on: Human immunodeficiency virus 1; experiment: Antiviral activity against HIV1 infected in human PBMC assessed as inhibition of gag gene expression at 0.27 ug/ml after 5 days post infection by quantitative real time RT-PCR; format: functional; settings: Human immunodeficiency virus 1, 120 h
[17] = tested on: Human T-cell leukemia virus type I; experiment: Antiviral activity against Human T-cell leukemia/lymphoma virus type 1 infected in human PBMC assessed as inhibition of tax/rex gene expression at 10 ug/ml after 3 weeks post infection by quantitative real time RT-PCR; format: functional, organism-based; procedure, shortened: as §1
[18] = tested on: Human immunodeficiency virus 1; experiment: Antiviral activity against HIV1 infected in human PBMC assessed as inhibition of gag gene expression at 10 ug/ml after 5 days post infection by quantitative real time RT-PCR; format: functional, organism-based; procedure, shortened: as §2
[19] = tested on: Human T-cell leukemia virus type I; experiment: Antiviral activity against Human T-cell leukemia/lymphoma virus type 1 infected in human PBMC assessed as inhibition of tax/rex gene expression at 0.27 ug/ml after 3 weeks post infection by quantitative real time RT-PCR; format: functional; settings: Primate T-lymphotropic virus 1, 504 h

Row | SMILES | inhibition at 22.93 µg/mL [1] [%] | IC50 [2] [µg/mL] | IC50 [3] [µg/mL] | CC50 at 24 h [4] [µg/mL] | CC50 at 24 h [5] [µg/mL] | inhibition at 0.23 µg/mL [6] [%] | inhibition [7] | inhibition [8] | IC50 [9] [µg/mL] | Ratio IC50 [10] | IC50 [11] [nM] | selectivity ratio [12] | selectivity ratio [13] | selectivity ratio [14] | Ratio CC50/IC50 [15] | inhibition at 0.27 µg/mL [16] [%] | inhibition [17] | inhibition [18] | inhibition at 0.27 µg/mL [19] [%]
1 | Nc1ccn([C@@H]2CS[C@H](CO)O2)c(=O)n1 [LAMIVUDINE] | 100 | 14.2 (≈ 62.1 µM) | 0.19 (≈ 0.829 µM) | 5.94 (≈ 25.9 µM) | 53 (≈ 231 µM) | 100 |  |  |  |  |  |  |  |  |  |  |  |  | 
2 | CC1(C)O[C@H]2CC(=O)OC[C@]23[C@H]2CC[C@@]4(C)[C@H](c5ccoc5)OC(=O)[C@H]5O[C@]54[C@]2(C)C(=O)C[C@@H]13 [LIMONIN] |  | 1.07 (≈ 2.27 µM) | 0.92 (≈ 1.96 µM) | 202 (≈ 428 µM) | 452 (≈ 960 µM) |  | Active | Active | 0.00031 (≈ 0.000659 µM) | > 1000 | 8.99 | 62 | 33 | 10 | 450 |  |  |  | 
3 | Cc1ccnc2c1NC(=O)c1cccnc1N2C1CC1 [NEVIRAPINE] |  |  |  | 20.1 (≈ 75.3 µM) | 40.9 (≈ 154 µM) |  |  |  | > 0.266 |  |  |  |  |  |  | 100 |  |  | 
4 | CC(=O)O[C@H]1CC(=O)OC(C)(C)[C@@H]2CC(=O)[C@]3(C)[C@H](CC[C@@]4(C)[C@@H](c5ccoc5)OC(=O)[C@H]5O[C@]543)[C@@]12C [NOMILIN] |  | 3.98 (≈ 7.73 µM) | 13 (≈ 25.3 µM) | 756 (≈ 1470 µM) | 692 (≈ 1340 µM) |  |  |  | 0.0026 (≈ 0.00505 µM) |  | 6.65 | 230 | 130 | 40 |  |  | Active | Active | 
5 | Cc1cn([C@H]2C[C@H](N=[N+]=[N-])[C@@H](CO)O2)c(=O)[nH]c1=O [ZIDOVUDINE] |  | 0.16 (≈ 0.599 µM) |  | 3.24 (≈ 12.1 µM) | 31.2 (≈ 117 µM) |  |  |  |  |  |  |  |  |  |  | 100 |  |  | 100
